{
  "source": "paper PMC5028261",
  "about": "(Neurochemistry international, 2016)",
  "key": {"[1]": {"system": "CNS neurons in mixed retinal culture", "settings": "ref Geiger et al., 2002; cited from earlier work"}, "[2]": {"assay": "Superoxide detection by EPR with spin trap DEPMPO", "assay_type": "biochemical", "settings": "for reducing activity by EPR spectroscopy: converts superoxide adduct of the spin trap to hydroxyl adduct; for effect on EPR spectra of superoxide adduct of DEPMPO: xanthine/xanthine oxidase", "summary_of_the_method": "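Superoxide is generated from hypoxanthine (200 μM) and xanthine oxidase (0.0025 U/mL) with the spin trap DEPMPO present. A hydroxyl-adduct reference spectrum comes from a Fenton reaction: FeSO4 (100 μM), diethylenetriaminepentaacetic acid (100 μM) and H2O2 (1 mM) with DEPMPO (100 mM). Superoxide- and hydroxyl-DEPMPO adducts are recorded by EPR at room temperature, 9.85 GHz.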"}, "rat [3]": {"system": "rat", "settings": "rat experimental glaucoma; ref Almasieh et al., 2011; cited from earlier work"}, "[4]": {"settings": "over 72 hours, HPLC"}, "[5]": {"settings": "octanol/water, room temperature"}, "RGC-5 cells": {"system": "RGC-5 cells", "assay_type": "cell-based", "settings": "one hour, DSSA alone 22.3 ± 0.2, mean ± SEM of 3 experiments"}, "[6]": {"assay": "Cell-free disulfide reduction of DTNB", "assay_type": "biochemical", "settings": "for reduction of disulfides in cell-free assays: non-deprotected (borane-complexed) forms"}, "[7]": {"assay": "Superoxide scavenging, xanthine/xanthine oxidase with hydroethidine fluorescence", "assay_type": "biochemical", "settings": "1, 10, 100 μM, compared to PEG-SOD control"}, "[8]": {"assay": "Accelerated stability of solid compound by HPLC", "assay_type": "physicochemical"}, "rat [9]": {"system": "rat", "settings": "rat optic nerve transection; ref Almasieh et al., 2011; cited from earlier work"}, "[10]": {"system": "RGCs and retinal endothelial cells", "settings": "ref Schlieve et al., 2006; cited from earlier work"}, "rats [11]": {"system": "rats", "settings": "ref Hampton Research, 2016, cited from earlier work"}, "neurons after axotomy": {"system": "neurons after axotomy", "settings": "in vivo; ref Geiger et al., 2002; cited from earlier work"}, "rats [12]": {"system": "rats", "settings": "ref Swanson et al., 2005; cited from earlier work"}},
  "note": "Like-named read-outs stand apart in the source and are kept apart here.",
  "data": [
    {"compound": "O[C@@H](CS)[C@@H](O)CS", "note": "(racemic) [DTT, dithiothreitol]", "values": [
      {"measurement": "in vitro survival of CNS neurons", "setting": "[1]", "value": "can increase in vitro survival"}
    ]},
    {"compound": "COC(=O)CCP(CCC(=O)OC)c1ccccc1", "note": "[P1, bis(3-propionic acid methyl ester) phenylphosphine]", "values": [
      {"measurement": "reducing activity by EPR spectroscopy", "setting": "[2]", "value": "strong reducing activity"},
      {"measurement": "effect on EPR spectra of superoxide adduct of DEPMPO", "setting": "[2]", "value": "did not diminish the spectra of superoxide"}
    ]},
    {"compound": "COC(=O)CCP(c1ccccc1)c1ccccc1", "note": "[P2, (3-propionic acid methyl ester)diphenylphosphine]", "values": [
      {"measurement": "reducing activity by EPR spectroscopy", "setting": "[2]", "value": "strong reducing activity"},
      {"measurement": "effect on EPR spectra of superoxide adduct of DEPMPO", "setting": "[2]", "value": "did not diminish the spectra of superoxide"}
    ]},
    {"compound": "[BH3-][P+](CCC(=O)OC)(c1ccccc1)c1ccccc1", "note": "[PB2, (3-propionic acid methyl ester) diphenylphosphine-borane complex]", "values": [
      {"measurement": "neuroprotection in vivo", "setting": "rat [3]", "value": "neuroprotective"},
      {"measurement": "solubility in water", "setting": "[4]", "value": 3.7, "unit": "µM"},
      {"measurement": "log Poct/wat", "setting": "[5]", "value": 1.1},
      {"measurement": "mean cell fluorescence intensity (DSSA-1)", "setting": "RGC-5 cells; 10 μM", "value": "36.6 ± 0.2"},
      {"measurement": "reducing capability towards DTNB", "setting": "[6]; borane removed with DABCO, pH 7, compared with DTT and TCEP", "value": "reduced disulfides more effectively than DTT or TCEP"},
      {"measurement": "reduction of disulfides in cell-free assays", "setting": "[6]", "value": "did not reduce disulfides"},
      {"measurement": "superoxide scavenging (2-hydroxyethidium fluorescence)", "setting": "[7]", "value": "did not appreciably scavenge superoxide"},
      {"measurement": "calculated half-life", "setting": "[8]; 20°C, extrapolation using the Arrhenius equation", "value": 18, "unit": "years"},
      {"measurement": "peak area, % of control", "setting": "[8]; 40°C, 37 days", "value": 100, "unit": "%"},
      {"measurement": "peak area, % of control", "setting": "[8]; 40°C, 125 days", "value": 86, "unit": "%"},
      {"measurement": "peak area, % of control", "setting": "[8]; 60°C, 37 days", "value": 100, "unit": "%"},
      {"measurement": "peak area, % of control", "setting": "[8]; 60°C, 125 days", "value": 14, "unit": "%"},
      {"measurement": "neuroprotection in vivo", "setting": "rat [9]", "value": "neuroprotective"},
      {"measurement": "no toxicity up to (concentration)", "setting": "[10]", "value": 100, "unit": "µM"}
    ]},
    {"compound": "O=C(O)CCP(CCC(=O)O)CCC(=O)O", "note": "[TCEP, tris(2-carboxyethyl)phosphine]", "values": [
      {"measurement": "mean cell fluorescence intensity (DSSA-1)", "setting": "RGC-5 cells; 1 mM", "value": "25.6 ± 0.2"},
      {"measurement": "LD50", "setting": "rats [11]; i.p injection", "value": "greater than 1024 mg/kg"},
      {"measurement": "LD50", "setting": "rats [11]; rats dosed orally", "value": 3500, "unit": "mg/kg"},
      {"measurement": "neuronal death after axotomy", "setting": "neurons after axotomy", "value": "prevents neuronal death"},
      {"measurement": "neuronal death after optic nerve crush", "setting": "rats [12]", "value": "prevents neuronal death"}
    ]},
    {"compound": "bis(3-propionic acid methyl ester) phenylphosphine-borane complex [PB1]", "values": [
      {"measurement": "neuroprotection in vivo", "setting": "rat [3]", "value": "neuroprotective"},
      {"measurement": "mean cell fluorescence intensity (DSSA-1)", "setting": "RGC-5 cells; 10 μM", "value": "26.7 ± 0.3"},
      {"measurement": "reduction of disulfides in cell-free assays", "setting": "[6]", "value": "did not reduce disulfides"},
      {"measurement": "superoxide scavenging (2-hydroxyethidium fluorescence)", "setting": "[7]", "value": "did not appreciably scavenge superoxide"},
      {"measurement": "peak area, % of control", "setting": "[8]; 40°C, 37 days", "value": 80, "unit": "%"},
      {"measurement": "peak area, % of control", "setting": "[8]; 40°C, 125 days", "value": 58, "unit": "%"},
      {"measurement": "peak area, % of control", "setting": "[8]; 60°C, 37 days", "value": 72, "unit": "%"},
      {"measurement": "peak area, % of control", "setting": "[8]; 60°C, 125 days", "value": 12, "unit": "%"},
      {"measurement": "neuroprotection in vivo", "setting": "rat [9]", "value": "neuroprotective"}
    ]}
  ]
}
